Assays:
[1] = molecular target: Human immunodeficiency virus type 1 integrase (Human immunodeficiency virus 1, UniProt Q7ZJM1); assay: Inhibition of HIV1 integrase by ELISA
In short: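 HIV-1 integrase activity was read out by ELISA, and inhibition was expressed as an IC50.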

[2] = system: MCF7; assay: Cytotoxicity against human MCF7 cells by MTT assay; assay type: functional, cell-based
[3] = Cytotoxicity against human BCG823 cells by MTT assay; assay type: functional, cell-based
[4] = system: A549; assay: Cytotoxicity against human A549 cells by MTT assay; assay type: functional, cell-based
[5] = system: BEL-7404 (Homo sapiens); assay: Cytotoxicity against human BEL-7404 cells by MTT assay

Human immunodeficiency virus type 1 integrase, sequence (Q7ZJM1 whole entry): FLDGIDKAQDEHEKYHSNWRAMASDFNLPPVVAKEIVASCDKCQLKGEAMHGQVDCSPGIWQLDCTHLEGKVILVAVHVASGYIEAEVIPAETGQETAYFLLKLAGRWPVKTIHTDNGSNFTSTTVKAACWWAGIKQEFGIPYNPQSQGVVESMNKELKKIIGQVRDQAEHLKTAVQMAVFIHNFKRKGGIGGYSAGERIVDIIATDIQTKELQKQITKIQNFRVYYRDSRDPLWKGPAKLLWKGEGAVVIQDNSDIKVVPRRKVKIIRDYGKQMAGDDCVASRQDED

Row | IC50 [1] [µM] | SMILES | IC50 [2] [µM] | IC50 [3] [µM] | IC50 [4] [µM] | IC50 [5] [µM]
1 | > 100 | COc1cc(/C=C/C(=O)O)cc(Br)c1O | – | – | – | –
2 | > 100 | COc1cc(/C=C/C(=O)OC2CC3CCC2(C)C3(C)C)cc(Br)c1O (stereo not drawn) | – | – | – | –
3 | > 100 | COc1cc(/C=C/C(=O)O)ccc1O [FERULATE] | – | – | – | –
4 | 25 | O=C(/C=C/c1cc(O)c(O)c([N+](=O)[O-])c1)OCCc1ccccc1 | 12.3 | 22.9 | 11.4 | 59.7
5 | > 100 | O=C(/C=C/c1ccc(O)c(O)c1)Oc1ccc2ccccc2c1 | 12.8 | 59.8 | 50 | 58.1
6 | > 100 | COc1cc(/C=C/C(=O)O)cc([N+](=O)[O-])c1O | – | – | – | –
7 | > 100 | C#CCOC(=O)/C=C/c1ccc(O)c(O)c1 | – | – | – | –
8 | > 100 | O=C(/C=C/c1ccc(O)c(O)c1)Oc1ccccc1 | 5.9 | 56.6 | 75.9 | 44.3
9 | > 100 | COc1cc(/C=C/C(=O)OCCc2ccccc2)cc([N+](=O)[O-])c1O | > 300 | > 300 | > 300 | > 300
10 | > 100 | CCCCCCCOC(=O)/C=C/c1ccc(O)c(O)c1 | – | – | – | –
11 | > 100 | COc1c(O)ccc(/C=C/C(=O)OCCc2ccccc2)c1[N+](=O)[O-] | – | – | – | –
12 | > 100 | CCCCCCCCOC(=O)/C=C/c1ccc(O)c(O)c1 | – | – | – | –
13 | 13.5 | CC1(C)C2CCC1(C)C(OC(=O)/C=C/c1ccc(O)c(O)c1[N+](=O)[O-])C2 (stereo not drawn) | 40.7 | 117 | 52.9 | 28.7
14 | > 100 | CC(C)OC(=O)/C=C/c1ccc(O)c(O)c1 | – | – | – | –
15 | > 100 | COc1cc(/C=C/C(=O)OCCc2ccccc2)cc(Br)c1O | > 300 | > 300 | > 300 | > 300
16 | > 100 | COc1cc(/C=C/C(=O)OCCc2ccccc2)cc(Cl)c1O | – | – | – | –
17 | > 100 | O=C(/C=C/c1ccc(O)c(O)c1[N+](=O)[O-])OCCc1ccccc1 | 28.8 | 27.8 | 8.7 | 10.2
18 | > 100 | CCOC(=O)/C=C/c1ccc(O)c(O)c1 [ETHYL CAFFEATE] | – | – | – | –
19 | > 100 | C=CCOC(=O)/C=C/c1ccc(O)c(O)c1 | – | – | – | –
20 | > 100 | CC(C)(C)OC(=O)/C=C/c1ccc(O)c(O)c1 | – | – | – | –

Row | IC50 [1] [µM] | SMILES | IC50 [2] [µM] | IC50 [3] [µM] | IC50 [4] [µM] | IC50 [5] [µM]
21 | > 100 | CC1(C)C2CCC1(C)C(OC(=O)/C=C/c1cc(O)c(O)c([N+](=O)[O-])c1)C2 (stereo not drawn) | – | – | – | –
22 | > 100 | COc1c(O)ccc(/C=C/C(=O)O)c1[N+](=O)[O-] | – | – | – | –
23 | > 100 | COc1cc(/C=C/C(=O)OC2CC3CCC2(C)C3(C)C)cc([N+](=O)[O-])c1O (stereo not drawn) | – | – | – | –
24 | > 100 | CC(C)(COC(=O)/C=C/c1ccc(O)c(O)c1)[N+](=O)[O-] | – | – | – | –
25 | > 100 | CCCCOC(=O)/C=C/c1ccc(O)c(O)c1 [BUTYL CAFFEATE] | – | – | – | –
26 | 19.9 | CC1(C)C2CCC1(C)C(OC(=O)/C=C/c1ccc(O)c(O)c1)C2 (stereo not drawn) | > 300 | 101 | 19.5 | 28.2
27 | > 100 | COc1cc(/C=C/C(=O)OC2CC3CCC2(C)C3(C)C)cc(Cl)c1O (stereo not drawn) | – | – | – | –
28 | > 100 | CCCOC(=O)/C=C/c1ccc(O)c(O)c1 | – | – | – | –
29 | > 100 | O=C(/C=C/c1ccc(O)c(O)c1)OC1CCCCC1 | 30.3 | 97.6 | 89.3 | 15.5
30 | > 100 | CCCCCCC(C)OC(=O)/C=C/c1ccc(O)c(O)c1 (stereo not drawn) | – | – | – | –
31 | 26.8 | O=C(O)/C=C/c1cc(O)c(O)c([N+](=O)[O-])c1 | – | – | – | –
32 | > 100 | O=C(/C=C/c1ccc(O)c(O)c1)OCCc1ccccc1 [CAFFEIC ACID PHENETHYL ESTER] | 26.7 | 44.6 | 83.6 | 5.5
33 | > 100 | CCC(C)OC(=O)/C=C/c1ccc(O)c(O)c1 (stereo not drawn) | – | – | – | –
34 | > 100 | O=C(O)/C=C/c1ccc(O)c(O)c1[N+](=O)[O-] | – | – | – | –
35 | > 100 | COc1cc(/C=C/C(=O)O)cc(Cl)c1O | – | – | – | –
36 | > 100 | O=C(O)/C=C/c1ccc(O)c(O)c1 [CAFFEIC ACID] | – | – | – | –
37 | > 100 | O=C(/C=C/c1ccc(O)c(O)c1)OCc1ccccc1 [BENZYL CAFFEATE] | 14.1 | 48.1 | 27.3 | 17.4
38 | > 100 | COC(=O)/C=C/c1ccc(O)c(O)c1 [METHYLCAFFEATE] | – | – | – | –
39 | > 100 | CCCCCCCCCCCCCCCCCCOC(=O)/C=C/c1ccc(O)c(O)c1 | – | – | – | –
40 | > 100 | COc1c(O)ccc(/C=C/C(=O)OC2CC3CCC2(C)C3(C)C)c1[N+](=O)[O-] (stereo not drawn) | 62.3 | 32.1 | 21.1 | 6.6
